Assay results reported in paper PMC12675685 (Parasitology Research, 2025).
Entries after “also recorded” stand apart in the source; their conditions may differ. Counter-ions that a name gives are not always drawn. Like-named read-outs stand apart in the source and are kept apart here.

Tests used:
[1] = tested on: MDOK cells; assay: Cytotoxicity on host cells; type: cell-based, sheep; settings: for toxicity to MDOK cells, relative level: compared among the tested compounds; for IC50: read-out: IC50 in MDOK cells, CCK-8
[2] = tested on: Babesia duncani; assay: In vivo anti-Babesia activity in B. duncani-infected hamsters; design: species or system LVG Golden Syrian Hamsters; settings: for effect on B. duncani growth in vivo, in words / day post-treatment on which mortality reached 100% / mean parasitemia (parasite burden): furamidine 2 mg/kg bw; for effect on B. duncani growth in vivo, in words: BIX-01294 7.35 mg/kg bw i.p.; for day post-treatment on which mortality reached 100% / mean parasitemia (parasite burden): i.p. daily for five days, BIX-01294 7.35 mg/kg bw
In short: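 Twenty 12-week-old hamsters were infected i.p. with 2,500 B. duncani-infected RBCs and split randomly into four equal groups. Dosing began once parasites appeared on Giemsa smears (parasitemia ≈ 1%): 200 μl i.p. daily for five days of vehicle (DMSO/PBS 1:1), test compounds or diminazene aceturate 20 mg/kg bw. Parasitemia was followed on smears and survival recorded. Groups were compared by one-way ANOVA with Tukey–Kramer.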

[3] = tested on: B. microti; settings: ref Nehrbass-Stuedli et al. [2011], cited from earlier work
[4] = tested on: Babesia divergens; settings: cited from earlier work; for IC50: read-out: IC50 on B. divergens, ref Nehrbass-Stuedli et al. [2011]
[5] = tested on: Babesia microti; assay: In vivo anti-Babesia activity in B. microti-infected BALB/c mice; settings: for effect on B. microti parasite burden in vivo, in words: furamidine 2 mg/kg bw, BIX-01294 10 mg/kg bw, DA 30 mg/kg bw i.p.
[6] = tested on: Babesia sp. Xinjiang; assay: Anti-proliferation assay in Babesia sp. Xinjiang; type: cell-based; settings: for inhibition of BxjG5 growth in vitro, in words: 48, 72 and 96 h; for inhibitory effect on BxjG5 proliferation: concentrations increased to 200 μM, data not shown
In short: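 Monoclonal BxjG5 line grown in RPMI 1640 with 20% FBS and 5% fresh sheep RBCs, 37 °C, humidified 5% CO2. Cultures seeded at 1% parasitemia with serial dilutions in medium (200 μΜ to 0.005 μΜ), run 48, 72 or 96 h, with drug-containing medium renewed every 48 h. DMSO controls (≤0.4%). Parasitemia counted on Giemsa smears (2,000–4,000 RBCs), inhibition taken relative to control, and curves fitted. Three experiments, triplicate wells.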

[7] = In vivo safety evaluation of furamidine in healthy BALB/c mice; settings: 2 mg/kg bw i.p. daily for 5 consecutive days
In short: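 Healthy female BALB/c mice, 6–8 weeks old (n = 5/group), received vehicle (DMSO/PBS) or test compound i.p. daily for 5 days. Clinical signs were checked twice daily and weight each morning before dosing. Blood was taken retro-orbitally under isoflurane 24 h after the last dose: EDTA-K2 blood for haematology, serum for biochemistry. Livers were fixed in 4% paraformaldehyde and stained with H&E.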

[8] = tested on: Plasmodium falciparum; settings: read-out: IC50 against Plasmodium falciparum; ref Malmquist et al. [2012]; cited from earlier work
[9] = Babesia, 48 h, read-out: IC50 in Babesia sp. Xinjiang
[10] = Babesia, 72 h, read-out: IC50 in Babesia sp. Xinjiang
[11] = Babesia, 96 h, read-out: IC50 in Babesia sp. Xinjiang
[12] = Babesia, 96 h, read-out: IC50 on BxjG5 growth

N=C(N)c1ccc(-c2ccc(-c3ccc(C(=N)N)cc3)o2)cc1 [Furamidine]
toxicity to MDOK cells, relative level [1]: intermediate levels
IC50 ([1]; 24 h): 98.81 ± 0.6 µM
IC50 ([1]; 48 h): 45.36 ± 0.43 µM
IC50 ([1]; 72 h): 43.01 ± 0.24 µM
effect on B. duncani growth in vivo, in words [2]: effectively inhibited the growth; also recorded: did not completely eliminate parasites
day post-treatment on which mortality reached 100% [2]: 6 days
mean parasitemia (parasite burden) [2]: less than 10%
complete suppression of parasites through ([3]; 3.125 mg/kg): 13 days
anti-parasite activity in B. microti-infected NMRI mouse model, in words ([3]; 25 mg/kg): totally cure
IC50 ([4]; strain 1903): 0.0368 µM
IC50 ([4]; strain 4201): 0.0358 µM
complete suppression of parasitemia up to day ([5]; furamidine 2 mg/kg): 50 dpi
day posttreatment on which parasitemia peaked ([5]; furamidine 2 mg/kg bw i.p.): 3 days
inhibition of BxjG5 growth in vitro, in words [6]: effectively inhibit BxjG5 growth in vitro at nanomolar concentrations
IC50 [6, 9]: 0.03 µM
IC50 ([6]; Babesia, read-out: IC50 on BxjG5): 0.02 µM
body weight gain versus vehicle control [7]: no significant difference
hematological and biochemical analyses versus vehicle control [7]: no significant differences
liver histopathology (H&E) [7]: appeared normal

CCCc1cc(C)[nH]c(=O)c1CNC(=O)c1cc(-c2ccnc(N3CCN(C)CC3)c2)cc2c1cnn2C(C)C [GSK343]
IC50 [6, 9]: 7.25 ± 0.75 µM
IC50 [6, 10]: 6.88 ± 0.51 µM
IC50 [6, 11]: 7.04 ± 0.56 µM

O=C(Nc1cccc(C2=NCCN2)c1)Nc1cccc(C2=NCCN2)c1 [Imidocarb dipropionate]
toxicity to MDOK cells, relative level [1]: intermediate levels
inhibition of BxjG5 growth in vitro, in words [6]: effectively inhibit BxjG5 growth in vitro at nanomolar concentrations
IC50 [6, 10]: 0.03 µM
IC50 [6, 11]: 0.02 µM

CCOCC1(COCC)CCC(c2[nH]ncc2CN(C)CCNC)CC1.Cl.Cl.Cl [GSK3368715]
IC50 ([1]; 24 h): > 100 µM
IC50 ([1]; 48 h): > 100 µM
IC50 ([1]; 72 h): > 100 µM
inhibitory effect on BxjG5 proliferation [6]: did not observe any obvious inhibitory effect
IC50 ([6]; read-out: IC50 in Babesia sp. Xinjiang, 48 h incubation, BxjG5): > 200 µM
IC50 ([6]; read-out: IC50 in Babesia sp. Xinjiang, 72 h incubation, BxjG5): > 200 µM
IC50 ([6]; read-out: IC50 in Babesia sp. Xinjiang, 96 h incubation, BxjG5): > 200 µM

CN1C(=O)[C@@]23C[C@]4([C@]56C[C@@]78SS[C@@](CO)(C(=O)N7[C@H]5Nc5ccccc56)N(C)C8=O)c5ccccc5N[C@@H]4N2C(=O)[C@]1(CO)SS3 [Chaetocin]
inhibition rate on MDOK cells ([1]; concentrations exceeded 10 μM): greater than 70%
IC50 [6, 9]: > 200 µM
IC50 [6, 10]: > 200 µM
IC50 [6, 11]: > 200 µM
inhibitory effect on BxjG5 proliferation [6]: did not observe any obvious inhibitory effect

COc1cc2nc(N3CCCN(C)CC3)nc(NC3CCN(Cc4ccccc4)CC3)c2cc1OC [BIX-01294]
effect on B. duncani growth in vivo, in words [2]: did not appear to inhibit Babesia growth in vivo
day post-treatment on which mortality reached 100% [2]: 2 days
mean parasitemia (parasite burden) [2]: approximately 20%
IC50 [8]: 0.075 ± 0.036 µM
inhibitory activity against B. divergens in vitro, in words ([4]; ref Vanheer and Kafsack [2021]): moderate inhibitory activity
effect on B. microti parasite burden in vivo, in words [5]: did not appear to inhibit Babesia growth in vivo
IC50 [6, 9]: 0.47 ± 0.1 µM
IC50 [6, 10]: 0.35 µM
IC50 [6, 11]: 0.29 µM
IC50 [6, 12]: 0.29 to 0.47 µM

CCCc1cc(C)[nH]c(=O)c1CNC(=O)c1cc(-c2ccc(N3CCN(C(C)C)CC3)nc2)cc2c1cnn2C(C)C [UNC-1999]
inhibition rate on MDOK cells ([1]; concentrations exceeded 10 μM): greater than 70%
IC50 [6, 9]: 5.15 ± 1.31 µM
IC50 [6, 10]: 3.88 ± 1 µM
IC50 [6, 11]: 4.7 ± 1.03 µM

Cc1cn(CCN2CCN(c3ccccc3-c3cc(C#N)cc(C(=O)NCCCN4CCCC4)c3)CC2)c2ccccc12 [LLY-507]
inhibition rate on MDOK cells ([1]; concentrations exceeded 10 μM): greater than 70%
IC50 [6, 9]: 4.02 ± 0.74 µM
IC50 [6, 10]: 3.25 ± 0.46 µM
IC50 [6, 11]: 2.58 ± 0.63 µM

CC(=O)NCC(=O)O.CC(=O)NCC(=O)O.N=C(N)c1ccc(N=NNc2ccc(C(=N)N)cc2)cc1 [DA, Diminazene Aceturate]
deaths until day 43 posttreatment ([2]; DA 20 mg/kg bw i.p. daily for five days): 0/4
effect on B. microti parasite burden in vivo, in words [5]: effectively decreased the parasite burden

O=C([C@@H](Cc1cccc(C(F)(F)F)c1)NS(=O)(=O)c1cc(F)c2c(c1)CCNC2)N1CCCC1 [PFI-2 hydrochloride]
IC50 [6, 9]: 16.5 ± 0.86 µM
IC50 [6, 10]: 10.7 ± 0.82 µM
IC50 [6, 11]: 17.5 ± 1.09 µM

Nc1ncnc2c1ncn2[C@@H]1O[C@H](C[C@@H](N)CC[C@H](N)C(=O)O)[C@@H](O)[C@H]1O [Sinefungin]
inhibition rate on MDOK cells ([1]; concentrations increased to 100 μM): < 30%
IC50 [6, 9]: 2.14 ± 0.07 µM
IC50 [6, 10]: 2.25 ± 0.34 µM
IC50 [6, 11]: 2.89 ± 1.1 µM

CCN(CC)Cc1cc(Nc2ccnc3cc(Cl)ccc23)ccc1O [Amodiaquine]
toxicity to MDOK cells, relative level [1]: intermediate levels
IC50 [6, 9]: 33.2 ± 2.19 µM
IC50 [6, 10]: 23.9 ± 1.47 µM
IC50 [6, 11]: 26.6 ± 1.49 µM
IC50 [6, 12]: ~26 µM
